Among the data in BindingDB's records for doi:10.1016/j.bmc.2019.115122 (Hokkaido University, 2019) are EC50 values, retold here.

As a reminder, the EC50 is the concentration giving half of the maximal effect.

In the first assay the target is T1, Peroxisome proliferator-activated receptor gamma (Homo sapiens, UniProt P37231).
T1 sequence (P37231 whole entry): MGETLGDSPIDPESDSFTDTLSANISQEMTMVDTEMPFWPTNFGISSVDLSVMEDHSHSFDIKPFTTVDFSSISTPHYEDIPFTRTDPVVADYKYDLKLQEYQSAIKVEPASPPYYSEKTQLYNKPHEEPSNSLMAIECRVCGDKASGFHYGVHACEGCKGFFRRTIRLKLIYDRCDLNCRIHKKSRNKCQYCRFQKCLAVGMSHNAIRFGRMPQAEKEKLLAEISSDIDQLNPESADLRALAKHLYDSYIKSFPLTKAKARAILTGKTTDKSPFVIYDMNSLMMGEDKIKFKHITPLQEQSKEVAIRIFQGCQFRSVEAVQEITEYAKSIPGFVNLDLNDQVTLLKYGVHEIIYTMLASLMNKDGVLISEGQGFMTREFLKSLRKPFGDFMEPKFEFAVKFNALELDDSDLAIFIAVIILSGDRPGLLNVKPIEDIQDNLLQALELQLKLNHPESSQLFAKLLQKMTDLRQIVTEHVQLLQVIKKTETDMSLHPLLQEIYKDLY
The experiment in a line: Agonist activity at PPARgamma in human MKN45 cells assessed as induction of cell aggregation incubated for 5 days by Hoechst 33342 staining based IN cell analyzer method. In outline: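 MKN45 cells in RPMI1640 with 10% FBS at 37 °C, 5% CO2, seeded 2500 cells/well and exposed to compound 1-1000 nM (n = 3 per concentration) for 5 days. Nuclei stained with Hoechst 33342, imaged on IN Cell Analyzer, nuclear area computed. Maximum activity expressed as % of reference compound maximum; EC50 = concentration giving 50% of own maximum.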
As for `COCc1nc2cc(Cl)ccn2c1Cc1ccc2c(c1)COc1cc(F)ccc1/C2=C(\C)c1noc(=O)[nH]1`, the 50% effective concentration (EC50) was 1 nM.

Target in the next assay: not listed separately
Put plainly: Agonist activity at PPARgamma in human MKN45 cells assessed as induction of cell aggregation incubated for 5 days by Hoechst 33342 staining based IN cell analyzer method.
With `C/C(=C1/c2ccc(Cn3c(C4CC4)nc4c(Cl)nccc43)cc2COc2cc(F)ccc21)c1noc(=O)[nH]1`, the EC50 worked out at 22 nM.
On to `CCCc1nc2ccccc2n1Cc1ccc2c(c1)COc1ccc(F)cc1/C2=C(\C)c1noc(=O)[nH]1`, for which the EC50 was found to be 7 nM.
The same measure, in the same setting: the same measure for `C/C(=C1/c2ccc(Cc3c(C4CC4)nc4ccc(Cl)cn34)cc2COc2cc(F)ccc21)c1noc(=O)[nH]1`: 2 nM; for `C/C(=C1/c2ccc(Cn3c(C4CC4)nc4c(Cl)ccnc43)cc2COc2cc(F)ccc21)c1noc(=O)[nH]1`: 32 nM.
`CCCc1nc2c(C)cccc2n1Cc1ccc2c(c1)COc1ccccc1/C2=C(\C)c1noc(=O)[nH]1`: the 50% effective concentration (EC50) was found to be 3.3 nM.
For `C/C(=C1/c2ccc(Cc3c(C4CC4)nc4c(Cl)cccn34)cc2COc2cc(F)ccc21)c1noc(=O)[nH]1`, the EC50 turned out to be 2.5 nM.
Regarding `C/C(=C1/c2ccc(Cc3c(C4CC4)nc4ccccn34)cc2COc2cc(F)ccc21)c1noc(=O)[nH]1`, the concentration for a half-maximal effect (EC50) was 5.3 nM.
In the case of `C/C(=C1/c2ccc(Cc3c(C4CC4)nc4c5c(ccn34)OCC5)cc2COc2cc(F)ccc21)c1noc(=O)[nH]1`, the half-maximal effective concentration (EC50) is 19 nM.
In the case of `CCCc1nc2ccccc2n1Cc1ccc2c(c1)COc1c(F)cccc1/C2=C(\C)c1noc(=O)[nH]1`, the EC50 was 3.8 nM.
For the compound `C/C(=C1/c2ccc(Cc3c(C4CC4)nc4cc(Cl)ccn34)cc2COc2cc(F)ccc21)c1noc(=O)[nH]1`, the half-maximal effective concentration (EC50) is 1.4 nM.
With `C/C(=C1/c2ccc(Cn3c(C4CC4)nc4cscc43)cc2COc2cc(F)ccc21)c1noc(=O)[nH]1`, the EC50 was 3 nM.
In the case of `CCCc1nc2ccccc2n1Cc1ccc2c(c1)COc1cc(F)ccc1/C2=C(\C)c1noc(=O)[nH]1`, the EC50 was 1 nM.
For the compound `C/C(=C1/c2ccc(Cc3c(C4CC4)nc4cc(F)ccn34)cc2COc2cc(F)ccc21)c1noc(=O)[nH]1`, the half-maximal effective concentration (EC50) is 1.7 nM.
